ChEMBL document CHEMBL1275584, “Genetically engineered lipopeptide antibiotics related to A54145 and daptomycin with improved properties” (Antimicrob Agents Chemother, 2010)
In brackets after ≈: the same amount, converted by molar mass.

Key:
Format in all cases: functional
Staphylococcus aureus [1] = assay: Antibacterial activity against Staphylococcus aureus 42 in absence of 1% bovine pulmonary surfactant by CLSI method; conditions: Staphylococcus aureus, 42, Pulmonary surfactant
How it was run: (§1)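 Broth MIC in Mueller-Hinton broth with 50 mg/liter CaCl2, run with or without 1% bovine pulmonary surfactant, following CLSI methods. Colonies came from frozen stocks streaked on sheep-blood tryptic soy agar (37°C, ~24 h). Incubation was at 37°C with rotation at 200 rpm. The ratio is MIC with surfactant divided by MIC without.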

Staphylococcus aureus [2] = assay: Antibacterial activity against Staphylococcus aureus 42 in presence of 1% bovine pulmonary surfactant by CLSI method; conditions: Staphylococcus aureus, 42, Pulmonary surfactant; how it was run: as §1
Staphylococcus aureus [3] = assay: Ratio of MIC for Staphylococcus aureus 42 in presence of 1% bovine pulmonary surfactant to MIC for Staphylococcus aureus 42 in absence of 1% bovine pulmonary surfactant; how it was run: as §1

SMILES	MIC (Staphylococcus aureus [1]) [µg/mL]	MIC (Staphylococcus aureus [2]) [µg/mL]	Ratio (Staphylococcus aureus [3])
CC[C@H](C)[C@@H]1NC(=O)[C@H](CCC(=O)O)NC(=O)[C@@H](CC(N)=O)NC(=O)CNC(=O)[C@H]([C@H](OC)C(=O)O)NC(=O)[C@@H](CC(N)=O)NC(=O)[C@H](CC(=O)O)NC(=O)[C@H](C)NC(=O)CN(C)C(=O)[C@@H](NC(=O)[C@@H](NC(=O)[C@@H](CCC(=O)O)NC(=O)[C@H](Cc2c[nH]c3ccccc23)NC(=O)CCCCCCCC(C)C)[C@H](O)C(N)=O)[C@H](C)OC1=O	16 (≈ 9.73 µM)	16	1
CC[C@H](C)[C@@H]1NC(=O)[C@H]([C@H](C)CC(=O)O)NC(=O)[C@@H](CO)NC(=O)CNC(=O)[C@H](CC(=O)O)NC(=O)[C@@H](C)NC(=O)[C@H](CC(=O)O)NC(=O)[C@H](CCCN)NC(=O)CNC(=O)[C@@H](NC(=O)[C@H](CC(=O)O)NC(=O)[C@@H](CC(N)=O)NC(=O)[C@H](Cc2c[nH]c3ccccc23)NC(=O)CCCCCCCC(C)C)[C@H](C)OC1=O	2 (≈ 1.28 µM)	8	4
CC[C@H](C)[C@@H]1NC(=O)[C@H](CCC(=O)O)NC(=O)[C@@H](CC(N)=O)NC(=O)CNC(=O)[C@H]([C@H](OC)C(=O)O)NC(=O)[C@@H](CO)NC(=O)[C@H](CC(=O)O)NC(=O)[C@H](C)NC(=O)CN(C)C(=O)[C@@H](NC(=O)[C@@H](NC(=O)[C@@H](CCC(=O)O)NC(=O)[C@H](Cc2c[nH]c3ccccc23)NC(=O)CCCCCCCC(C)C)[C@H](O)C(N)=O)[C@H](C)OC1=O	8 (≈ 4.95 µM)	8	1
CC[C@H](C)[C@@H]1NC(=O)[C@H]([C@H](C)CC(=O)O)NC(=O)[C@@H](CC(N)=O)NC(=O)CNC(=O)[C@H]([C@H](OC)C(=O)O)NC(=O)[C@@H](C)NC(=O)[C@H](CC(=O)O)NC(=O)[C@H](C)NC(=O)CN(C)C(=O)[C@@H](NC(=O)[C@@H](NC(=O)[C@@H](CCC(=O)O)NC(=O)[C@H](Cc2c[nH]c3ccccc23)NC(=O)CCCCCCCC(C)C)[C@H](O)C(N)=O)[C@H](C)OC1=O	1 (≈ 0.619 µM)	32	32
CC(C)CCCCCCCC(=O)N[C@@H](Cc1c[nH]c2ccccc12)C(=O)N[C@H](CC(N)=O)C(=O)N[C@@H](CC(=O)O)C(=O)N[C@@H]1C(=O)NCC(=O)N[C@@H](CCCN)C(=O)N[C@@H](CC(=O)O)C(=O)N[C@H](C)C(=O)N[C@@H](CC(=O)O)C(=O)NCC(=O)N[C@H](CO)C(=O)N[C@@H]([C@H](C)CC(=O)O)C(=O)N[C@@H](C(C)C)C(=O)O[C@H]1C	4 (≈ 2.59 µM)	8	2
CC[C@H](C)[C@@H]1NC(=O)[C@H](CCC(=O)O)NC(=O)[C@@H](CC(N)=O)NC(=O)CNC(=O)[C@H]([C@H](OC)C(=O)O)NC(=O)[C@@H](C)NC(=O)[C@H](CC(=O)O)NC(=O)[C@H](C)NC(=O)CN(C)C(=O)[C@@H](NC(=O)[C@@H](NC(=O)[C@@H](CCC(=O)O)NC(=O)[C@H](Cc2c[nH]c3ccccc23)NC(=O)CCCCCCCC(C)C)[C@H](O)C(N)=O)[C@H](C)OC1=O	4 (≈ 2.5 µM)	8	2
CC(C)CCCCCCCC(=O)N[C@@H](Cc1c[nH]c2ccccc12)C(=O)N[C@H](CC(N)=O)C(=O)N[C@@H](CC(=O)O)C(=O)N[C@@H]1C(=O)NCC(=O)N[C@@H](CCCN)C(=O)N[C@@H](CC(=O)O)C(=O)N[C@H](C)C(=O)N[C@@H](CC(=O)O)C(=O)NCC(=O)N[C@H](C)C(=O)N[C@@H]([C@H](C)CC(=O)O)C(=O)N[C@@H](CC(=O)c2ccccc2N)C(=O)O[C@H]1C	1 (≈ 0.618 µM)	16	16
CC[C@H](C)[C@@H]1NC(=O)[C@H](CCC(=O)O)NC(=O)[C@@H](CO)NC(=O)CNC(=O)[C@H]([C@H](OC)C(=O)O)NC(=O)[C@@H](CCCCN)NC(=O)[C@H](CC(=O)O)NC(=O)[C@H](C)NC(=O)CN(C)C(=O)[C@@H](NC(=O)[C@@H](NC(=O)[C@@H](CCC(=O)O)NC(=O)[C@H](Cc2c[nH]c3ccccc23)NC(=O)CCCCCCCC(C)C)[C@H](O)C(N)=O)[C@H](C)OC1=O	64 (≈ 39.2 µM)	128	2
CC(C)CCCCCCCC(=O)N[C@@H](Cc1c[nH]c2ccccc12)C(=O)N[C@H](CC(N)=O)C(=O)N[C@@H](CC(=O)O)C(=O)N[C@@H]1C(=O)NCC(=O)N[C@@H](CCCN)C(=O)N[C@@H](CC(=O)O)C(=O)N[C@H](C)C(=O)N[C@@H](CC(=O)O)C(=O)NCC(=O)N[C@H](CC(N)=O)C(=O)N[C@@H]([C@H](C)CC(=O)O)C(=O)N[C@@H](CC(=O)c2ccccc2N)C(=O)O[C@H]1C	1 (≈ 0.602 µM)	16	16
CC(C)CCCCCCCC(=O)N[C@@H](Cc1c[nH]c2ccccc12)C(=O)N[C@H](CC(N)=O)C(=O)N[C@@H](CC(=O)O)C(=O)N[C@@H]1C(=O)NCC(=O)N[C@@H](CCCN)C(=O)N[C@@H](CC(=O)O)C(=O)N[C@H](C)C(=O)N[C@@H](CC(=O)O)C(=O)NCC(=O)N[C@H](CO)C(=O)N[C@@H]([C@H](C)CC(=O)O)C(=O)N[C@@H](CC(=O)c2ccccc2N)C(=O)O[C@H]1C	0.5 (≈ 0.306 µM)	64	128
CC[C@H](C)[C@@H]1NC(=O)[C@H](CCC(=O)O)NC(=O)[C@@H](C)NC(=O)CNC(=O)[C@H]([C@H](OC)C(=O)O)NC(=O)[C@@H](CCCCN)NC(=O)[C@H](CC(=O)O)NC(=O)[C@H](C)NC(=O)CN(C)C(=O)[C@@H](NC(=O)[C@@H](NC(=O)[C@@H](CCC(=O)O)NC(=O)[C@H](Cc2c[nH]c3ccccc23)NC(=O)CCCCCCCC(C)C)[C@H](O)C(N)=O)[C@H](C)OC1=O	8 (≈ 4.95 µM)	16	2
CC[C@H](C)[C@@H]1NC(=O)[C@H]([C@H](C)CC(=O)O)NC(=O)[C@@H](CC(N)=O)NC(=O)CNC(=O)[C@H]([C@H](OC)C(=O)O)NC(=O)[C@@H](CC(N)=O)NC(=O)[C@H](CC(=O)O)NC(=O)[C@H](C)NC(=O)CN(C)C(=O)[C@@H](NC(=O)[C@@H](NC(=O)[C@@H](CCC(=O)O)NC(=O)[C@H](Cc2c[nH]c3ccccc23)NC(=O)CCCCCCCC(C)C)[C@H](O)C(N)=O)[C@H](C)OC1=O	8 (≈ 4.82 µM)	64	8
CC[C@H](C)[C@@H]1NC(=O)[C@H]([C@H](C)CC(=O)O)NC(=O)[C@@H](CO)NC(=O)CNC(=O)[C@H]([C@H](OC)C(=O)O)NC(=O)[C@@H](CCCCN)NC(=O)[C@H](CC(=O)O)NC(=O)[C@H](C)NC(=O)CN(C)C(=O)[C@@H](NC(=O)[C@@H](NC(=O)[C@@H](CCC(=O)O)NC(=O)[C@H](Cc2c[nH]c3ccccc23)NC(=O)CCCCCCCC(C)C)[C@H](O)C(N)=O)[C@H](C)OC1=O	2 (≈ 1.22 µM)	16	8
CC[C@H](C)[C@@H]1NC(=O)[C@H]([C@H](C)CC(=O)O)NC(=O)[C@@H](CC(N)=O)NC(=O)CNC(=O)[C@H]([C@H](OC)C(=O)O)NC(=O)[C@@H](CCCCN)NC(=O)[C@H](CC(=O)O)NC(=O)[C@H](C)NC(=O)CN(C)C(=O)[C@@H](NC(=O)[C@H](CC(N)=O)NC(=O)[C@@H](CCC(=O)O)NC(=O)[C@H](Cc2c[nH]c3ccccc23)NC(=O)CCCCCCCC(C)C)[C@H](C)OC1=O	2 (≈ 1.21 µM)	16	8
CC(C)CCCCCCCC(=O)N[C@@H](Cc1c[nH]c2ccccc12)C(=O)N[C@H](CC(N)=O)C(=O)N[C@@H](CC(=O)O)C(=O)N[C@@H]1C(=O)NCC(=O)N[C@@H](CCCN)C(=O)N[C@@H](CC(=O)O)C(=O)N[C@H](CCCCN)C(=O)N[C@@H](CC(=O)O)C(=O)NCC(=O)N[C@H](CC(N)=O)C(=O)N[C@@H]([C@H](C)CC(=O)O)C(=O)N[C@@H](CC(=O)c2ccccc2N)C(=O)O[C@H]1C	1 (≈ 0.582 µM)	32	32
CC(C)CCCCCCCC(=O)N[C@@H](Cc1c[nH]c2ccccc12)C(=O)N[C@H](CC(N)=O)C(=O)N[C@@H](CC(=O)O)C(=O)N[C@@H]1C(=O)NCC(=O)N[C@@H](CCCN)C(=O)N[C@@H](CC(=O)O)C(=O)N[C@H](C)C(=O)N[C@@H](CC(=O)O)C(=O)NCC(=O)N[C@H](CO)C(=O)N[C@@H]([C@H](C)CC(=O)O)C(=O)N[C@@H](Cc2c[nH]c3ccccc23)C(=O)O[C@H]1C	1 (≈ 0.613 µM)	32	32
CC(C)CCCCCCCC(=O)N[C@@H](Cc1c[nH]c2ccccc12)C(=O)N[C@H](CC(N)=O)C(=O)N[C@@H](CC(=O)O)C(=O)N[C@@H]1C(=O)NCC(=O)N[C@@H](CCCN)C(=O)N[C@@H](CC(=O)O)C(=O)N[C@H](C)C(=O)N[C@@H](CC(=O)O)C(=O)NCC(=O)N[C@H](CO)C(=O)N[C@@H](CCC(=O)O)C(=O)N[C@@H](CC(=O)c2ccccc2N)C(=O)O[C@H]1C	8 (≈ 4.94 µM)	16	2
